Measured values: publication PMC4805780 (International Journal for Parasitology: Drugs and Drug …, 2016)
Entries after “also recorded” stand apart in the source; their conditions may differ. Where two headings read alike, the source gives them in different places.

Tests used:
[1] = test system: H. contortus third-stage (L3) larvae; experiment: Anthelmintic effect on motility of third-stage larvae in culture; set-up: species or system Haemonchus contortus; settings: for anthelmintic effect against larvae: data not shown
Procedure, shortened: (§1)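 Adult females freshly taken from goat abomasum, or L3 larvae Baermann-extracted from 10-day, 21 °C faecal cultures; both PCR-confirmed as H. contortus. 100 worms per dish, in triplicate, in 20 ml RPMI-1640 with 2% glucose and antibiotics, pH 6.8. Rising test-compound concentrations, with DMSO and untreated controls; 37 °C, 5% CO2, 36 h. Worms light-stimulated 5 min at 37 °C. 50 scored per dish as very motile, sluggish or immotile. IC50 from % non-motile by nonlinear regression.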

[2] = test system: adult H. contortus female worms; experiment: Anthelmintic effect on motility of adult female worms in culture; set-up: species or system Haemonchus contortus; settings: for anthelmintic effect against adult worms: all concentrations up to a maximum of 80 μM
Procedure, shortened: as §1

P. falciparum PMT = settings: previous studies ref Bobenchik et al., 2013; cited from earlier work
[3] = target: T1, HcPMT1 + HcPMT2 combination (Haemonchus contortus, UniProt A0A2Z1FIB9+U5HK48); experiment: Methyltransferase HT activity kit assay, HcPMT1 + HcPMT2 combination; type: biochemical; settings: for IC50: read-out: HcPMT1 + HcPMT2 Activity inhibition IC50, 11 μg/ml each enzyme, 95 μM SAM, 160 μM phosphoethanolamine
T1 sequence (A0A2Z1FIB9 1-349): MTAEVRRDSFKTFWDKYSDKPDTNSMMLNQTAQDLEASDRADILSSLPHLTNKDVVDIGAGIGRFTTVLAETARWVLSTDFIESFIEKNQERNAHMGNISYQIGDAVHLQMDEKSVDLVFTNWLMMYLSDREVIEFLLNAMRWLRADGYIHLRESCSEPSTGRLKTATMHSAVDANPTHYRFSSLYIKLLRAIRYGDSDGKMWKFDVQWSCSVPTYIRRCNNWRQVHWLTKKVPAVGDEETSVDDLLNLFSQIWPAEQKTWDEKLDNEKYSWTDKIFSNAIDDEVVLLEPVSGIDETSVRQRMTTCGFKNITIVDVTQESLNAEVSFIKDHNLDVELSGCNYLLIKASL
T1 sequence (U5HK48 3-433): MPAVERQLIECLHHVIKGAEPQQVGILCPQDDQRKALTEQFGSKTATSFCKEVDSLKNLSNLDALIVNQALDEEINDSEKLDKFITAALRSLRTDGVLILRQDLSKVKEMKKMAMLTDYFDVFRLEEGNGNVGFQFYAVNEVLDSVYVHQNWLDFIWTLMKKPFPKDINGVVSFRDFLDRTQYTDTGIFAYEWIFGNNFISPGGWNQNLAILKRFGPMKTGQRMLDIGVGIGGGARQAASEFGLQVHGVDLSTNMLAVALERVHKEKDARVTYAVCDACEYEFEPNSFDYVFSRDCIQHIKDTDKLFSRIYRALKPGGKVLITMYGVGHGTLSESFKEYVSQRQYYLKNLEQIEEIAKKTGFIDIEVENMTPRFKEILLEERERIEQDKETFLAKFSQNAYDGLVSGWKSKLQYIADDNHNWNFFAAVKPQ
Procedure, shortened: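 His-tagged recombinant HcPMT1 and HcPMT2 from E. coli BL21-CodonPlus-DE3-RIL, Ni-affinity purified, dialysed in 5 mM Hepes-KOH pH 7.8 with 0.5 mM DTT. Fluorescent SAM-dependent methyltransferase kit, 11 µg/ml each enzyme, 95 µM SAM, 160 µM phosphoethanolamine. Rising test compound from DMSO stock; DMSO-only reactions as uninhibited. Triplicate, 24 °C, 45 min shaking, then kit positive-control mix 10 min. Isopropanol stop; fluorescence 380ex/520em. % inhibition against uninhibited mean RFU; IC50 by nonlinear regression.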

HcPMT1 = target: T2, HcPMT1 (Haemonchus contortus, UniProt A0A2Z1FIB9); experiment: Methyltransferase HT activity kit assay, HcPMT1 as sole enzyme; type: biochemical
T2 sequence (A0A2Z1FIB9 1-349): T1 sequence (A0A2Z1FIB9 1-349)

P. falciparum = settings: ref Bobenchik et al., 2013; cited from earlier work
MonoMac6 cells = experiment: WST-1 cytotoxicity assay in mammalian cells; type: cell-based, human; settings: read-out: cytotoxic IC50; mammalian monocytic cells, 48 h
Procedure, shortened: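 MonoMac6 cells seeded at 10⁴/well in phenol-red-free RPMI-1640 with 10% FCS, 2.05 mM L-glutamine, nonessential amino acids, OPI supplement and 1% penicillin-streptomycin. Test compound at rising concentrations in triplicate, with DMSO-only controls; 48 h, 37 °C, 5% CO2. WST-1 added, 1 h at 37 °C. Supernatant transferred and formazan read as absorbance at 420 nm.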

[4] = all concentrations up to a maximum of 80 μM

For `S=C(CSc1ccccc1)Nc1cccc2ccccc12` [NSC-158011, N-naphthalen-1-yl-2-phenylsulfanylethanethioamid], the “anthelmintic effect against larvae” value [1, 4] is given as “did not show any anthelmintic effect”, the “anthelmintic effect against adult worms” value ([2]; data not shown) is given as “did not show any anthelmintic effect” and the “inhibitory effect against catalytic activity of P. falciparum PMT” value (P. falciparum PMT) is given as “significant inhibitory effect”. For the same compound, the inhibition at 15 µM ([3]; read-out: maximum inhibition of combined activity of HcPMT1 and HcPMT2) was 12%, the “inhibitory effect against the activity of HcPMT1 as the sole enzyme” value (HcPMT1) was “did not have any significant inhibitory effect; also recorded: had no inhibitory effect” and the “antiparasitic activity against P. falciparum” value (P. falciparum) was “significant antiparasitic activity”.

In the case of `CC(=NNC(=[Se])N1CC2CCC(CC2)C1)c1ccccn1` [NSC-323241, 3-Azabicyclo[3.2.2]nonane-3-carboselenoic acid, [1-(2-pyridinyl)ethylidene]hydrazide], the “anthelmintic effect against larvae” value [1, 4] is given as “did not show any anthelmintic effect”, the “anthelmintic effect against adult worms” value ([2]; data not shown) is given as “did not show any anthelmintic effect” and the “inhibitory effect against catalytic activity of P. falciparum PMT” value (P. falciparum PMT) is given as “significant inhibitory effect”. The inhibition at 12 µM ([3]; read-out: maximum inhibition rate of combined activity of HcPMT1 and HcPMT2) was 21%, the “inhibitory effect against the activity of HcPMT1 as the sole enzyme” value (HcPMT1) was “did not have any significant inhibitory effect; also recorded: had no inhibitory effect” and the “antiparasitic activity against P. falciparum” value (P. falciparum) was “significant antiparasitic activity”.

In the case of `O=C1C=C(NCCc2cc(Br)c(O)c(Br)c2)C(=O)c2ncccc21` [NSC-668394, 5,8-Quinolinedione, 7-[[2-(3,5-dibromo-4-hydroxyphenyl)ethyl]amino]-], the “anthelmintic effect against larvae” value ([1]; up to 60 μM) is reported as “did not show any anthelmintic activity”, the “anthelmintic effect against adult H. contortus” value ([2]; up to 60 μM, data not shown) is reported as “did not show any anthelmintic activity” and the “concentration with highest inhibitory effect on HcPMT1 and HcPMT2 activity” value [3] is reported as 5 µM. It also gave an IC50 [3] of 2.8 ± 0.6 µM and an IC50 (HcPMT1) of 5.9 ± 0.9 µM.

With “Hydrazinecarbothioamide, N,N-dipropyl- 2-(2-pyridinemethylene)-, (N,N,S)-copper(II) chloride complex, (SP-4-3)- [NSC-641296]” the “concentration from which significant decrease in very motile larvae was observed” value ([1]; 36 h, P < 0.05) was 4 µM, the “cytotoxic IC50 relative to anthelmintic IC50 against larvae” value ([1]; MonoMac6 IC50 vs larvae IC50) was 2 fold and the “percentage of sluggishly motile larvae relative to very motile” value ([1]; above 4 μM, 36 h) was “at least 2.7 fold”. For the same compound, the “percentage of immotile worms relative to very motile worms” value ([1]; at 22 μM, larvae, 36 h) was 4 fold, the “percentage of sluggishly motile worms relative to very motile” value ([1]; from 14 μM and above, larvae, 36 h) was “at least 3 fold” and the “cytotoxic IC50 relative to anthelmintic IC50 against adult worms” value ([2]; MonoMac6 IC50 vs adult worm IC50) was 4 fold. The “percentage of immotile worms relative to motile worms” value ([2]; at 8 μM and above, adult worms, 36 h) was “at least 2 fold”, the “change in number of motile adult worms” value ([2]; at 8 μM, 36 h) was “decrease by half” and the “concentration with highest inhibitory effect on HcPMT1 and HcPMT2 activity” value [3] was 8 µM. For the same compound, the IC50 [3] was 5.1 ± 1.8 µM, the IC50 (MonoMac6 cells) was 29 ± 2.1 µM and the IC50 (HcPMT1; read-out: HcPMT1 Activity inhibition IC50, HcPMT1 alone, 95 μM SAM, 160 μM phosphoethanolamine) was 8.3 ± 1.1 µM.
